Test [1] concerns the target T1, DNA topoisomerase 1 (Homo sapiens) (UniProt P11387).
T1 sequence (whole entry): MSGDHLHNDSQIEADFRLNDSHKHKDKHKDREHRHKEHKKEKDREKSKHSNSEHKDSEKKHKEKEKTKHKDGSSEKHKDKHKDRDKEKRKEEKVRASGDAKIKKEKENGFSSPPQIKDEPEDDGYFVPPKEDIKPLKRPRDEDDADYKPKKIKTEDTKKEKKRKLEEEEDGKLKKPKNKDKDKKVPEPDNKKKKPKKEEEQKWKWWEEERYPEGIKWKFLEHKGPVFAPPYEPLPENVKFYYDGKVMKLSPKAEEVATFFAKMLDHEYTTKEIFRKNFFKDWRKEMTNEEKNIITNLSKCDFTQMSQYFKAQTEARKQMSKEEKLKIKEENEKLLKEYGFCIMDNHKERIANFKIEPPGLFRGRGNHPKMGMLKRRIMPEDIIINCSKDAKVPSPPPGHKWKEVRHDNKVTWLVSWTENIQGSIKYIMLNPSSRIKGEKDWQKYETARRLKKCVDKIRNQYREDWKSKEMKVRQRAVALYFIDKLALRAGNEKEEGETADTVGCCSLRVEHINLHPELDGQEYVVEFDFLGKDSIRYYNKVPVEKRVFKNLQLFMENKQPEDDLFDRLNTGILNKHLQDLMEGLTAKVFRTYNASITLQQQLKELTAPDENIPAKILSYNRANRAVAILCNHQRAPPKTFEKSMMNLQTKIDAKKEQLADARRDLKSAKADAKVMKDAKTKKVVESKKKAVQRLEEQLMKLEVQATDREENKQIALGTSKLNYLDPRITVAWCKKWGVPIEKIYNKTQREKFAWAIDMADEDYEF
Kind of test: Inhibition of DNA topoisomerase 1-mediated relaxation of supercoiled plasmid DNA at 100 uM after 3 hrs by gel electrophoresis. Summed up:
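Topoisomerase I kit assay. Compound at 100 µM final with 0.5% DMSO. Started with 5 U topo I, run 30 min at 37 °C, stopped with 1% SDS. Products resolved on 1% agarose in TAE at 80 V for 3 h, ethidium-stained. Inhibition scored 0 to 3+.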

In the next test the test system is PC-3. Kind of test: Cytotoxicity against human PC3 cells after 72 hrs by MTT assay. Format: functional, cell-based. As to conditions: PC-3, 72 h. Summed up:
(§1)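 Exponentially growing cells seeded at 1–8 × 10³ cells/well and left 24 h. Medium then replaced with medium holding compound in DMSO (final DMSO <0.1%), ten serial threefold dilutions, or DMSO alone. Triplicate wells, 72 h exposure. MTT added, 1 h at 37 °C, formazan dissolved in DMSO, A550 read. IC50 by non-linear regression; mean ± SD of at least three experiments.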
For orientation: Tetrazolium assays rely on reduction of a dye to a coloured formazan, in cell work by metabolically active cells.

The subject of a further test is HT-29. Kind of test: Cytotoxicity against human HT-29 cells after 72 hrs by MTT assay. Format: functional, cell-based. As to conditions: HT-29, 72 h. Summed up: as §1
Another test relates to HeLa. The experiment in a line: Cytotoxicity against human HeLa cells after 72 hrs by MTT assay. Format: functional, cell-based. The method, boiled down:
as §1

The subject of the next test is Jurkat. Kind of test: Cytotoxicity against human Jurkat cells after 72 hrs by XTT assay. The class given is functional, cell-based. Summed up: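 Exponentially growing Jurkat cells (RPMI 1640, 10% heat-inactivated FBS, 1% P/S, 2 mM glutamine) seeded at 5.5 × 10³ cells/well. Exposed to ten serial threefold dilutions of compound or DMSO vehicle in medium, triplicate wells, 72 h. XTT labeling mixture then added for 4 h at 37 °C, A450 read. IC50 by non-linear regression; mean ± SD of at least three experiments.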

The subject of the next test is HepG2. The experiment in a line: Cytotoxicity against human HepG2 cells after 72 hrs by MTT assay. The class given is functional, cell-based. As to conditions: HepG2, 72 h. Summed up: as §1
Test [2] has as its system BJ. Kind of test: Cytotoxicity against human BJ cells after 72 hrs by MTT assay. The class given is cell-based. Summed up: as §1
The test system of test [3] is BJ. The experiment in a line: Selectivity ratio of IC50 for human BJ cells to IC50 for human PC3 cells.
The mark [4] stands for this setting: in the assay text read “after 30 mins” for “after 3 hrs”.

Calls of active or inactive are those of the source. No cut-off for these calls is given here.

The IC50 is the concentration that gives 50% inhibition. High values mean weaker potency, low ones greater potency.

Take `C=C(C)[C@@H]1CC[C@]2(COC(=O)n3cncn3)CC[C@]3(C)[C@H](CC[C@@H]4[C@@]5(C)CC[C@H](OC(=O)n6cncn6)C(C)(C)[C@@H]5CC[C@]43C)[C@@H]12`: the inhibition entry in test [1] is “inactive”. Further, the IC50 was found to be 7.9 µM with PC-3 and 17.5 µM in the test on HT-29.

Regarding `C=C(C)[C@@H]1CC[C@]2(COC(=O)n3cncn3)CC[C@]3(C)[C@H](CC[C@@H]4[C@@]5(C)CC[C@H](OC(C)=O)C(C)(C)[C@@H]5CC[C@]43C)[C@@H]12`, the IC50 in the test with PC-3 and with HT-29 was over 30 µM throughout.

Take `C=C(C)[C@@H]1CC[C@]2(COC(=O)n3ccnc3C)CC[C@]3(C)[C@H](CC[C@@H]4[C@@]5(C)CC[C@H](OC(=O)n6ccnc6C)C(C)(C)[C@@H]5CC[C@]43C)[C@@H]12`: the IC50 in the test with HeLa, in the test with Jurkat, in the test on HepG2 and with HT-29 was over 30 µM each time. The inhibition result in test [1] (setting [4]) was “inactive”.

On to `C=C(C)[C@@H]1CC[C@]2(CO)CC[C@]3(C)[C@H](CC[C@@H]4[C@@]5(C)CC[C@H](OC(=O)n6cncn6)C(C)(C)[C@@H]5CC[C@]43C)[C@@H]12`, for which the IC50 with HeLa turned out to be 6.9 µM; in the test on BJ [2], 39.4 µM; in the test with PC-3, 2.1 µM; in the test on Jurkat, 12.2 µM; with HepG2, 7.3 µM; with HT-29, 4.9 µM. Further, the inhibition result in test [1] (setting [4]) was “Active”. Further, the “Ratio IC50” value in the test with BJ [3] is reported as 15.

For the compound `C=C(C)[C@@H]1CC[C@]2(C(=O)n3ccnc3C)CC[C@]3(C)[C@H](CC[C@@H]4[C@@]5(C)C=CC(=O)C(C)(C)[C@@H]5CC[C@]43C)[C@@H]12`, the half-inhibitory concentration (IC50) with HeLa stood at 10.6 µM; in the test on Jurkat, 12.5 µM; in the test with HepG2 it was 6.8 µM; with HT-29, 9 µM. In addition, the inhibition result in test [1] (setting [4]) was “inactive”.

As to `C=C(C)[C@@H]1CC[C@]2(COC(C)=O)CC[C@]3(C)[C@H](CC[C@@H]4[C@@]5(C)CC[C@H](OC(=O)n6ccnc6C)C(C)(C)[C@@H]5CC[C@]43C)[C@@H]12`, the IC50 in the test on HeLa, in the test with Jurkat, in the test on HepG2 and in the test on HT-29 was over 30 µM in each case.

For `C=C(C)[C@@H]1CC[C@]2(C(=O)O)CC[C@]3(C)[C@H](CC[C@@H]4[C@@]5(C)CC[C@H](OC(=O)n6ccnc6C)C(C)(C)[C@@H]5CC[C@]43C)[C@@H]12`, the IC50 with HeLa turned out to be 7.5 µM; in the test on BJ [2], 41.3 µM; with Jurkat, 6.1 µM; with HepG2, 7.3 µM; with HT-29 it was 5.7 µM. Also, the inhibition entry in test [1] was “Active”.

As to `C=C(COC)[C@@H]1CC[C@]2(COC(=O)n3cncn3)CC[C@]3(C)[C@H](CC[C@@H]4[C@@]5(C)CC[C@H](O)C(C)(C)[C@@H]5CC[C@]43C)[C@@H]12`, the IC50 with HeLa came out at 24.3 µM; with BJ [2], 46.6 µM; with PC-3 it was 2.6 µM; in the test with Jurkat, 9.5 µM; with HepG2, 9.1 µM; in the test with HT-29, 5.8 µM. Besides, the inhibition result in test [1] is “Active”. The “Ratio IC50” value in the test on BJ [3] was 15.

For the compound `C=C(C)[C@@H]1CC[C@]2(COC(=O)n3ccnc3C)CC[C@]3(C)[C@H](CC[C@@H]4[C@@]5(C)CC[C@H](O)C(C)(C)[C@@H]5CC[C@]43C)[C@@H]12`, the IC50 was determined as 11 µM in the test with HeLa, 15.8 µM in the test on Jurkat, 36.4 µM in the test with HepG2 and 16.2 µM in the test on HT-29. In test [1] (setting [4]), the inhibition entry was “inactive”.

Consider `C=C(C)[C@@H]1CC[C@]2(C(=O)O)CC[C@]3(C)[C@H](CC[C@@H]4[C@@]5(C)CC[C@H](O)C(C)(C)[C@@H]5CC[C@]43C)[C@@H]12` [BETULINIC ACID], for which the IC50 turned out to be 26 µM in the test on HeLa; 21.5 µM in the test on PC-3; 26.9 µM in the test on Jurkat; 36.4 µM in the test with HepG2; 12.8 µM with HT-29.

As to `C=C(C)[C@@H]1CC[C@]2(C(=O)n3ccnc3C)CC[C@]3(C)[C@H](CC[C@@H]4[C@@]5(C)CCC(=O)C(C)(C)[C@@H]5CC[C@]43C)[C@@H]12`, the IC50 in the test with HeLa was 4.2 µM; in the test on BJ [2], 48.4 µM; in the test on Jurkat, 5.3 µM; in the test with HepG2, 5.5 µM; in the test on HT-29, 4.7 µM. The inhibition entry in test [1] is “inactive”.

Take `C=C(COC)[C@@H]1CC[C@]2(COC(=O)n3cncn3)CC[C@]3(C)[C@H](CC[C@@H]4[C@@]5(C)CC[C@H](OC(=O)n6cncn6)C(C)(C)[C@@H]5CC[C@]43C)[C@@H]12`: the inhibition result in test [1] was “inactive”. In addition, the IC50 amounted to 6.4 µM in the test on PC-3 and 12.3 µM with HT-29.

As for `C=C(C)[C@@H]1CC[C@]2(C(=O)O)CC[C@]3(C)[C@H](CC[C@@H]4[C@@]5(C)C=C(OC(=O)n6ccnc6C)C(=O)C(C)(C)[C@@H]5CC[C@]43C)[C@@H]12`, the IC50 was 6.4 µM in the test on HeLa; 37.2 µM in the test on BJ [2]; 9.4 µM in the test with Jurkat; 4.7 µM in the test with HepG2; 5.9 µM in the test with HT-29. Also, the inhibition result in test [1] (setting [4]) was “Active”.

Turning to `C=C(C)[C@@H]1CC[C@]2(COC(C)=O)CC[C@]3(C)[C@H](CC[C@@H]4[C@@]5(C)CC[C@H](OC(=O)n6cncn6)C(C)(C)[C@@H]5CC[C@]43C)[C@@H]12`, the IC50 in the test with PC-3 and with HT-29 was over 30 µM each time.

In the case of `C=C(COC)[C@@H]1CC[C@]2(COC(=O)n3ccnc3C)CC[C@]3(C)[C@H](CC[C@@H]4[C@@]5(C)CC[C@H](O)C(C)(C)[C@@H]5CC[C@]43C)[C@@H]12`, the IC50 in the test with HeLa was determined as 8.9 µM; in the test on Jurkat it was 24.8 µM; in the test with HepG2, 14.4 µM; in the test on HT-29, 10.4 µM. For the same compound, the inhibition entry in test [1] (setting [4]) was “inactive”.

With `C=C(C)[C@@H]1CC[C@]2(COC(=O)n3ccnc3C)CC[C@]3(C)[C@H](CC[C@@H]4[C@@]5(C)CC[C@H](OC(C)=O)C(C)(C)[C@@H]5CC[C@]43C)[C@@H]12`, the IC50 in the test on HeLa, in the test with Jurkat, with HepG2 and in the test on HT-29 was over 30 µM in each case.

With `Cc1nccn1C(=O)OC[C@]12CC[C@@H]([C@@H](C)C=O)C1[C@H]1CC[C@@H]3[C@@]4(C)CC[C@H](O)C(C)(C)[C@@H]4CC[C@@]3(C)[C@]1(C)CC2` (stereo not given in full), the IC50 in the test with HeLa is 16.6 µM; in the test with Jurkat it was 21.3 µM; in the test on HepG2, 14.3 µM; in the test on HT-29, 15.8 µM. Further, in test [1] (setting [4]), the inhibition entry was “Active”.

For `C=C(C)[C@@H]1CC[C@]2(COC(=O)n3cncn3)CC[C@]3(C)[C@H](CC[C@@H]4[C@@]5(C)CC[C@H](O)C(C)(C)[C@@H]5CC[C@]43C)[C@@H]12`, the inhibition result in test [1] is “inactive”. The IC50 with PC-3 amounted to 4.7 µM; in the test with HT-29, 7.6 µM.

Turning to `C=C(COC)[C@@H]1CC[C@]2(COC(=O)n3ccnc3C)CC[C@]3(C)[C@H](CC[C@@H]4[C@@]5(C)CC[C@H](OC(=O)n6ccnc6C)C(C)(C)[C@@H]5CC[C@]43C)[C@@H]12`, the IC50 is 13.4 µM in the test with HeLa, over 30 µM in the test on Jurkat, 28.2 µM in the test with HepG2 and over 30 µM in the test with HT-29. In test [1] (setting [4]), the inhibition entry was “inactive”.

The values above are taken from ChEMBL document CHEMBL1165980, “Synthesis and structure-activity relationship study of novel cytotoxic carbamate and N-acylheterocyclic bearing derivatives of betulin and betulinic acid” (Bioorg Med Chem, 2010).
